Laboratory results: PMC3904296 (Journal of medicinal chemistry, 2013)

How the values were obtained:
male NIH Swiss mice [1] = assay: Thermoregulation assay; format: in vivo; conditions: 10 mg/kg intraperitoneal, Figure 5
In short: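 Under isoflurane, a glass-encapsulated radiotelemetry probe was implanted in the peritoneal cavity. Mice recovered at least 7 days and were housed singly. On test days they were weighed, and baseline core temperature was recorded for at least 1 h. Drug or equal-volume vehicle was then injected, 4–8 mice per group. […] Data are mean ± SEM, analysed by one-way ANOVA with Tukey post-test.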

CB1Rs = conditions: cited from earlier work
[2] = target: CB1Rs endogenously expressed in Neuro2A cells (Mus musculus, UniProt P47746); assay: Adenylyl cyclase assay in Neuro2A cells; format: cell-based; conditions: for inhibition of AC-activity via CB1Rs (concentration-effect curves): Neuro2A cells, Figure 3A; for antagonism of AC-inhibition produced by the CB1R full agonist 3: 1 μM concentration of antagonist, 10^−7 M concentration of 3, Figure 3B
Sequence of CB1Rs endogenously expressed in Neuro2A cells (P47746 whole entry): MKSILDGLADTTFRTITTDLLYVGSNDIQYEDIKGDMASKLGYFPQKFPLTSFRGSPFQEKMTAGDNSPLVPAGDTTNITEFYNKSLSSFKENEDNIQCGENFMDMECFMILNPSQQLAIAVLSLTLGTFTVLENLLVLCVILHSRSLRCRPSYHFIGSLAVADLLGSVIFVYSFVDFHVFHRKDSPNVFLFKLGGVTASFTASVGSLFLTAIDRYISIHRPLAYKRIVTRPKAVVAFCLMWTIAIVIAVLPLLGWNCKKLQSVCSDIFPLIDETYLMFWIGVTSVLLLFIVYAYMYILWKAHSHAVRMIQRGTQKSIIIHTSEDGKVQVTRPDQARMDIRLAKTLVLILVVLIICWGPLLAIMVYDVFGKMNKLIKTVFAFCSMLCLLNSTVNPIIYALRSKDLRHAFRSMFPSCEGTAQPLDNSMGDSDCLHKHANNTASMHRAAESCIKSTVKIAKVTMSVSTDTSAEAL

male NIH Swiss mice [3] = assay: Oral EtOH self-administration; format: in vivo; conditions: 10 mg/kg i.p. daily for 10 days
CB2Rs in CHO-hCB2 cells = CB2Rs in CHO-hCB2 cells (Homo sapiens, UniProt P34972); assay: Adenylyl cyclase assay in CHO-hCB2 cells; format: cell-based; conditions: Figure 4A
Sequence of CB2Rs in CHO-hCB2 cells (P34972 whole entry): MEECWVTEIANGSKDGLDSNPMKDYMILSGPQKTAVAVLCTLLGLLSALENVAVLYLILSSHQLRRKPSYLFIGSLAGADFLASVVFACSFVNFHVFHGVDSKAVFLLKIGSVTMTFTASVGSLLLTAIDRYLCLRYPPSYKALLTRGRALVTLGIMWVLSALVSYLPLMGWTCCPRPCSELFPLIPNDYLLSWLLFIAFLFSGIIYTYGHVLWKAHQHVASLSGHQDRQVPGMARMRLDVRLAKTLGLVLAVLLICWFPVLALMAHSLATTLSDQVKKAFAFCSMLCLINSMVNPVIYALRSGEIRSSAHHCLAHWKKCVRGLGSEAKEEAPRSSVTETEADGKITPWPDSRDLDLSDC

CHO-WT cells = assay: Adenylyl cyclase assay in CHO-WT cells not expressing CB2Rs; format: cell-based; conditions: Figure 4B

SMILES	hypothermic effect (core body temperature) (male NIH Swiss mice [1])	intrinsic activity at CB1Rs in [35S]GTPγS functional assay (CB1Rs)	inhibition of AC-activity via CB1Rs (concentration-effect curves) [2]	EtOH preference (two-bottle choice, 10% EtOH vs water) (male NIH Swiss mice [3])	body weight across the treatment period (male NIH Swiss mice [3])	total fluid consumption (male NIH Swiss mice [3])	antagonism of AC-inhibition produced by the CB1R full agonist 3 [2]	inhibition of AC-activity at CB2Rs (concentration-effect curves) (CB2Rs in CHO-hCB2 cells)	modification of AC-activity in CHO-WT cells (CHO-WT cells)
CCCCn1cc(C(=O)c2cccc3ccccc23)c2ccccc21 [Compound 3, (1-butyl-1H-indol-3-yl)(naphthalen-1-yl)methanone]	elicited a profound hypothermic effect								
CCCCn1cc(C(=O)c2cccc3ccccc23)c2cccc(O)c21 [Compound 4, reference compound]		lacks intrinsic activity	50–60%						
CCCCn1cc(Cc2cccc3ccccc23)c2cccc(OC)c21 [Compound 27, 1-Butyl-7-methoxy-3-(naphthalen-1-ylmethyl)-1H-indole]			very little inhibition of AC-activity	reduced EtOH preference	did not decrease body weight	without affecting total fluid consumption	antagonize AC-inhibition produced by CB1R-agonist	40–50%	neither 27 nor 30 significantly modified AC-activity
CCCCn1cc(-c2ccc3ccccc3c2)c2cccc(OC)c21 [Compound 30, 1-Butyl-7-methoxy-3-(naphthalen-2-yl)-1H-indole]			very little inhibition of AC-activity	reduced EtOH preference	did not decrease body weight	without affecting total fluid consumption	antagonize AC-inhibition produced by CB1R-agonist	40–50%	neither 27 nor 30 significantly modified AC-activity
CC1=CC[C@@H]2[C@@H](C1)c1c(O)cc(CC#CCCCNS(C)(=O)=O)cc1OC2(C)C [Compound O-2050, reference compound]							significantly antagonized AC-inhibition		
Cc1c(C(=O)NN2CCCCC2)nn(-c2ccc(Cl)cc2Cl)c1-c1ccc(Cl)cc1 [rimonabant, reference compound]				decreased EtOH preference	decreased body weight	without altering total fluid intake			
